Only some compounds are listed: those with a hit (about 4.8% of all), similar ones and a draw of the others.
NALP1 inh: inhibitors of NALP1 inflammasome in yeast | S. cerevisiae NALP1/ASC/caspase-1 growth, X-gal OD620, 72 h | inhibition, % at 10 µM | 0.61% of 280,000 active; in the data active = inhibition mostly above about 24%, no sharp cut-off; inactive = mostly below about 32%
ATG4B inh: inhibitors of human ATG4B cysteine protease; inhibition, % at 8.33 µM; 0.51% of 340,000 active; ATG4B cleavage of LC3-PLA2, NBD-HPC fluorescence, 1 h; Q9Y4P1; AID 504462; in the data active = inhibition above about 40%
ALR inh: human ALR oxidase inhibition via reduced H2O2; 3.8% of 290,000 active; purified ALR, DTT oxidation, H2O2 HRP-luminol luminescence; P55789; inhibition, % (no concentration beside the values);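 active = mean replicate inhibition above about 79%, with every replicate also reaching it, limit read from the data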
Target sequence (P55789 whole entry, looked up): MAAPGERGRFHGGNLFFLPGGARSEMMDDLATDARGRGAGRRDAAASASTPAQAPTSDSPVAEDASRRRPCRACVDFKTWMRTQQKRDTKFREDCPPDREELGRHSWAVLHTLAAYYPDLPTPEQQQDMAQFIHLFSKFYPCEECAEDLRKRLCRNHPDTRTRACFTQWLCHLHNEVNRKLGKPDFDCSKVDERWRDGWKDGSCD
NALP3 yeast inh: blocks the NALP3 inflammasome reconstituted in yeast; Yeast reconstituted NLRP3/ASC/caspase-1, beta-gal luminescence, 24 h; inhibition, % at 10 µM; 0.39% of 330,000 active; AID 2825;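 active = inhibition of 50% or more; inactive = inhibition below 50%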;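 note: plate controls were induced DMSO wells for no effect and uninduced yeast grown without galactose for full effect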
UCH37 DUB inh: blocks the human deubiquitinase UCH37 | AID 588478 | inhibition, % (concentration not given with the values) | purified proteasome/UCH37, Ub-AMC cleavage fluorescence | 0.33% of 330,000 active;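 active = mean inhibition over replicate wells above about 20%, limit read from the data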;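 note: 0% = compound-free wells with enzyme and 100% = wells lacking proteasome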
Target sequence (Q9Y5K5 whole entry, looked up): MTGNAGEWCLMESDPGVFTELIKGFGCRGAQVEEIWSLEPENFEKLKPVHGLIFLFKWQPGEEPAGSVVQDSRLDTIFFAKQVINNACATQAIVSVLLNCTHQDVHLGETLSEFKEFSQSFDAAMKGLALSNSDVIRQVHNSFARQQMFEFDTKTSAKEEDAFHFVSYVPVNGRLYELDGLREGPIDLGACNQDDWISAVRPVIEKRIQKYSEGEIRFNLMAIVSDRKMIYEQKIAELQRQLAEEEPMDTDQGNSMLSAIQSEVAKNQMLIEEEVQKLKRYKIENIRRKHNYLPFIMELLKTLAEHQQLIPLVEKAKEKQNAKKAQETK
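Assay system: Proteasome-bound UCH37. Buffer or medium: pH 7.4 Tris-HCl (50 mM) with ovalbumin, ATP-MgCl2, DTT. Incubation: 30 min preincubation with enzyme, 25 min cleavage at room temperature. Measured by: fluorescence, ex 355 nm, em 460 nm. Read-out basis: percent inhibition. Control set: wells without proteasome as full block, compound-free enzyme plus substrate as uninhibited.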
Calb FLC: C. albicans growth modulation with fluconazole; 0.57% of 300,000 active; C. albicans CaCi-2 + fluconazole, Alamar Blue growth, 48 h; growth inhibition, % (concentration not given with the values);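 active = growth inhibition above about 58% in most replicates, limit read from the data, passing the limit was not always enough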;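 note: all wells also contain fluconazole at 8 µg/ml as a sub-toxic cotreatment; 0% = median of DMSO wells and 100% = median of geldanamycin control wells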
Numbers without * were called inactive; ? = inconclusive; . = no result shown; ! = a repeat was not active.

SMILES | NALP1 inh | ATG4B inh | ALR inh | NALP3 yeast inh | UCH37 DUB inh | Calb FLC
COc1ccc(-c2nc(CN3CCC(C(=O)NC4CCCc5ccccc54)CC3)c(C)o2)cc1OC (stereo not given) | . | 6 | . | . | 3 | .
O=C(N/N=C/c1cc([N+](=O)[O-])ccc1O)C(O)(c1ccccc1)c1ccccc1 | 2 | 6 | 1 | 26 | . | 98*
COc1cc(OC)c2ccc(=O)oc2c1C(CC(=O)N1CCCC1)c1ccc(N(C)C)cc1 (stereo not given) | -2 | -4 | 99* | -11 | 5 | -3
CCCn1nnnc1NCc1ccc(N(CC)CC)cc1 | . | 2 | 98* | 11 | 5 | 4
COc1ccc(-c2cc(C(=O)NN=Cc3cccnc3)c3ccccc3n2)c(OC)c1 | . | . | . | . | -8 | .
O=S(=O)(NCC(c1ccc2c(c1)OCO2)N1CCOCC1)c1ccc(Br)cc1 (stereo not given) | . | 1 | -34 | 20 | 5 | -6
Cc1ccc(NC(=S)NCCCN2CCOCC2)cc1C | . | 1 | 98* | 7 | 2 | -7
COCCNC(=S)NN=C(C)c1ccccc1OC | . | . | . | . | 1 | .
O=C(NN=C/C=C/c1ccccc1)c1ccccc1Br | . | . | . | . | 8 | .
O=C(NC1=C(Nc2ccc(F)cc2)C(=O)c2ccccc2C1=O)c1ccc(Cl)cc1 | 21 | -2 | -59 | 21 | 21* | 0
O=c1[nH]c(=S)[nH]c2sccc12 | -12 | -4 | 97* | -3 | 1 | -2
CSc1cccc(NC(=O)c2ccco2)c1 | 9 | -9 | 98* | 25 | 3 | 7
COc1cc(/C=C2\CCC/C(=C\c3ccc(O)c(OC)c3)C2=O)ccc1O | -4 | 36 | . | 7 | 10 | -7
Cc1cccc(N=Cc2ccccn2)n1 | . | . | . | . | 1 | .
CCN(CCCNC(=O)c1[nH]c(C)c(C(C)=O)c1C)c1cccc(C)c1 | 2 | -5 | 99* | 6 | 5 | 3
O=C(CNC(=O)c1ccccc1Br)N/N=C/c1ccc(O)cc1 | 12 | 4 | 99* | 5 | . | 1
CCCCCCC1C(=NO)CCC1C(=O)OC (stereo not given) | . | . | . | . | 2 | .
CN(C)c1ccc(C=NNC(=O)c2cnc3ccccc3c2)cc1 | . | . | . | . | 5 | .
CCOc1ccc(-c2nnc(-c3cccs3)o2)cc1OCC | 23 | -14 | . | 29 | -36 | 0
COc1cccc(Nc2ncnc3onc(-c4ccccc4OC)c23)c1 | 24 | -7 | 3 | 26 | -1 | -13
O=C1/C(=C/c2ccco2)CCc2ccccc21 | 38 | 21 | -6 | 1 | -23 | -6
CCn1c(-c2ccccc2O)n[nH]c1=S | -6 | 7 | 92* | 2 | 0 | 3
Cc1ccc(C=NNC(=O)CN2CCN(Cc3ccccc3)CC2)s1 | . | . | . | . | 5 | .
NC(=S)N=Nc1ccc(NN=C(N)N)cc1 | 6 | -1 | 98* | 22 | 7 | .
CCCS(=O)(=O)N1CCCC(C(=O)NCCN(CC)c2ccccc2)C1 (stereo not given) | -3 | -1 | 99* | 8 | 2 | 9
SMILES | NALP1 inh | ATG4B inh | ALR inh | NALP3 yeast inh | UCH37 DUB inh | Calb FLC
Cc1cc(C(=O)NN=Cc2ccc3c(c2)OCO3)c(C)o1 | . | . | . | . | 3 | .
Cc1ccc(CN2CCN(N=Cc3ccc(C(=O)O)cc3)CC2)c(C)c1 | . | . | . | . | 2 | .
CCOc1ccc(C(=O)C(CN2CCOCC2)c2ccccc2)cc1 (stereo not given) | 84* | 1 | 0 | . | 7 | 3
Cn1ccnc1SCC(=O)Nc1nc2ccccc2s1 | 16 | -11 | ? | 10 | -2 | -1
Cc1ccc(-c2csc3nc4c5ccccc5c(NCCCN5CCOCC5)nn4c(=O)c23)cc1 | 14 | . | -4 | 9 | -214 | -6
CC(C)c1ccc(NC2CCCN(C(=O)CCN3CCCCO3)C2)cc1 (stereo not given) | 10 | 36 | 79* | 26 | 1 | 0
O=C(NCCN1CCOCC1)c1cc2sccc2n1Cc1ccc(F)cc1 | 15 | -1 | 97* | 11 | 3 | 0
CCOc1cc(/C=N/Nc2nc3ccccc3[nH]2)cc(Br)c1OCC(=O)N(C)C | 6 | -11 | 98* | 0 | . | -2
CCOC(=O)C(C)/C(C)=N/NC(N)=S (stereo not given) | 3 | -3 | 96* | 16 | . | -14
CCCCNC(=O)CSc1nnc(Cc2ccc(Cl)c(Cl)c2)c(=O)[nH]1 | 1 | 2 | -13 | -5 | . | 6
O=C(N/N=C/c1ccc[nH]1)c1ccc(COc2cccc3cccnc23)cc1 | 0 | -6 | . | 18 | . | -22
CCOC(=O)N1CCN(C(=O)CSCC(=O)Nc2nc(-c3ccc(C)cc3)cs2)CC1 | 30 | -1 | 99* | -1 | 5 | 0
O=C(NCC(c1cccnc1)N1CCN(c2ccccc2)CC1)C1CCCCC1 (stereo not given) | 12 | 6 | 88* | 0 | 4 | -18
O=c1oc2ccccc2c(O)c1Cc1cc(Cl)c2cccnc2c1O | -6 | 30 | -2 | 3 | -7 | 84*
CC(CCc1ccccc1)NC(=O)CN1CCN(c2ccc(O)cc2)CC1 (stereo not given) | 7 | 2 | 100* | -7 | 4 | 95*
COc1ccc(C(=O)ON=C(N)c2ccccc2)c(OC)c1 | . | . | . | . | 2 | .
Cc1cc(C)cc(CSCC(=O)NN=Cc2ccc(OCC(=O)NCc3ccco3)cc2)c1 | . | . | . | . | 4 | .
COc1cc(/C=N/NC(=O)c2cccc([N+](=O)[O-])c2)cc(OC)c1O | -1 | 5 | 98* | 7 | . | ?
CCOc1c(C)cc(-c2ncccc2O)cc1C | 11 | 3 | 92*! | 8 | -142 | 7
O=C(Oc1ccc(C(=S)N2CCOCC2)cc1Cl)c1ccccc1F | 12 | 11 | 11 | 21 | 2 | -5
CCN1CCN(c2ccc(N=Cc3ccccc3O)cc2)CC1 | -7 | 6 | 98* | 20 | 1 | 18
COc1ccc(C(C)=NNC(=O)c2ccc(-c3ccccc3)cc2)c(F)c1 | . | . | . | . | -4 | .
O=[N+]([O-])c1ccc(C2CCCCC2=NOCc2ccccc2F)c([N+](=O)[O-])c1 (stereo not given) | . | . | . | . | 2 | .
CSC(=NC#N)N1CCN(c2cccc(Cl)c2)CC1 | 18 | -8 | 94* | -8 | 2 | 51
O=[N+]([O-])c1cc(Br)c2nsnc2c1N1CCOCC1 | 13 | 6 | -6 | 28 | 9 | 25
SMILES | NALP1 inh | ATG4B inh | ALR inh | NALP3 yeast inh | UCH37 DUB inh | Calb FLC
O=C(/C(=C/O)N=Nc1ccccc1)c1ccc(Cl)cc1 | 26* | 19 | 3 | 8 | 2 | 3
C(=C\c1ccccc1)/CSc1nnc(-c2ccncc2)n1Cc1ccco1 | 16 | -5 | 43 | 10 | 4 | -10
Cc1nc2ccccn2c1C(=O)NN=Cc1ccc([N+](=O)[O-])o1 | . | . | . | . | 18 | .
O=S(=O)(NN=Cc1cccnc1)c1ccc(Cl)c(Cl)c1 | . | . | . | . | 2 | .
CN(c1ccc(C(=O)NN=Cc2cccc([N+](=O)[O-])c2)cc1)S(=O)(=O)c1ccccc1 | . | . | . | . | 6 | .
CCc1cc(C(=O)c2ccccc2)c(N)s1 | 23 | -5 | 99* | 2 | 4 | -33
Cc1[nH]nc2c1C(c1ccco1)C(C#N)=C(N)O2 (stereo not given) | 9 | 7 | 9 | 6 | 3 | 9
